From ChEMBL document CHEMBL1649517, “Effect of MexXY overexpression on ceftobiprole susceptibility in Pseudomonas aeruginosa” (2009)

Experiments:
Pseudomonas aeruginosa [1] = assay: Antimicrobial activity against Pseudomonas aeruginosa isolate OC14551 harboring plasmid JAK16 expressing mexXY gene by broth microdilution method; type: functional
In short: (§1)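 CLSI broth microdilution MIC on P. aeruginosa transformants. Plasmids (control vector pJAK16, pMexXY or cloned mexZ repressor; 200 ng) were electroporated into fresh electrocompetent cells, and transformants were selected on Mueller-Hinton plates with chloramphenicol 200 or 400 μg/ml. Cultures were kept in chloramphenicol 200 μg/ml to maintain the plasmid, with 1 mM IPTG to induce the cloned gene.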

Pseudomonas aeruginosa [2] = assay: Antimicrobial activity against Pseudomonas aeruginosa isolate OC16830 harboring plasmid MexZ expressing mexXY gene by broth microdilution method
Pseudomonas aeruginosa [3] = assay: Antimicrobial activity against Pseudomonas aeruginosa isolate OC16827 by broth microdilution method; type: functional
In short: (§2)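 Clinical P. aeruginosa isolates, baseline and posttreatment, collected in ceftobiprole phase III clinical trials. MICs were measured by CLSI broth microdilution.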

Pseudomonas aeruginosa [4] = assay: Antimicrobial activity against Pseudomonas aeruginosa isolate OC16827 harboring plasmid MexZ expressing mexXY gene by broth microdilution method
Pseudomonas aeruginosa [5] = assay: Antimicrobial activity against Pseudomonas aeruginosa isolate OC14805 by broth microdilution method; type: functional; in short: as §2
Pseudomonas aeruginosa [6] = assay: Antimicrobial activity against Pseudomonas aeruginosa isolate OC17355 harboring plasmid MexZ expressing mexXY gene by broth microdilution method; type: functional; in short: as §1
Pseudomonas aeruginosa [7] = assay: Antimicrobial activity against Pseudomonas aeruginosa isolate OC17355 by broth microdilution method; type: functional; in short: as §2
Pseudomonas aeruginosa [8] = assay: Antimicrobial activity against Pseudomonas aeruginosa PAO1 harboring plasmid MexZ expressing mexXY gene by broth microdilution method; type: functional; in short: as §1
Pseudomonas aeruginosa [9] = assay: Antimicrobial activity against Pseudomonas aeruginosa isolate OC14551 harboring plasmid MexZ expressing mexXY gene by broth microdilution method; type: functional; in short: as §1
Pseudomonas aeruginosa [10] = assay: Antimicrobial activity against Pseudomonas aeruginosa isolate OC14812 harboring plasmid MexZ expressing mexXY gene by broth microdilution method; type: functional; in short: as §1
Pseudomonas aeruginosa [11] = assay: Antimicrobial activity against Pseudomonas aeruginosa isolate OC14812 by broth microdilution method; type: functional; in short: as §2
Pseudomonas aeruginosa [12] = assay: Antimicrobial activity against Pseudomonas aeruginosa isolate OC16827 harboring plasmid MexXY expressing mexXY gene by broth microdilution method; type: functional; in short: as §1
Pseudomonas aeruginosa [13] = assay: Antimicrobial activity against Pseudomonas aeruginosa PAO1 harboring plasmid MexXY expressing mexXY gene by broth microdilution method; type: functional; in short: as §1
Pseudomonas aeruginosa [14] = assay: Antimicrobial activity against Pseudomonas aeruginosa PAO1 harboring plasmid JAK16 expressing mexXY gene by broth microdilution method; type: functional; in short: as §1
Pseudomonas aeruginosa [15] = assay: Antimicrobial activity against Pseudomonas aeruginosa isolate OC16830 by broth microdilution method; type: functional; in short: as §2
Pseudomonas aeruginosa [16] = assay: Antimicrobial activity against Pseudomonas aeruginosa isolate OC14551 by broth microdilution method; type: functional; in short: as §2
Pseudomonas aeruginosa [17] = assay: Antimicrobial activity against Pseudomonas aeruginosa isolate OC16830 harboring plasmid JAK16 expressing mexXY gene by broth microdilution method; type: functional; in short: as §1
Pseudomonas aeruginosa [18] = assay: Antimicrobial activity against Pseudomonas aeruginosa isolate OC14812 harboring plasmid JAK16 expressing mexXY gene by broth microdilution method; type: functional; in short: as §1
Pseudomonas aeruginosa [19] = assay: Antimicrobial activity against Pseudomonas aeruginosa isolate OC17355 harboring plasmid JAK16 expressing mexXY gene by broth microdilution method; type: functional; in short: as §1
Pseudomonas aeruginosa [20] = assay: Antimicrobial activity against Pseudomonas aeruginosa isolate OC17349 by broth microdilution method; type: functional; in short: as §2
Pseudomonas aeruginosa [21] = assay: Antimicrobial activity against Pseudomonas aeruginosa isolate OC16827 harboring plasmid JAK16 expressing mexXY gene by broth microdilution method; type: functional; in short: as §1
Pseudomonas aeruginosa [22] = assay: Antimicrobial activity against Pseudomonas aeruginosa isolate OC14552 by broth microdilution method; type: functional; in short: as §2
Pseudomonas aeruginosa [23] = assay: Antimicrobial activity against Pseudomonas aeruginosa isolate OC14805 after 7 to 14 days by broth microdilution method; type: functional; in short: as §2
Pseudomonas aeruginosa [24] = assay: Antimicrobial activity against Pseudomonas aeruginosa isolate OC14552 on day 4 by broth microdilution method; type: functional; details: isolate OC14552, 96 h; in short: as §2
Pseudomonas aeruginosa [25] = assay: Antimicrobial activity against Pseudomonas aeruginosa isolate OC14551 on day 8 by broth microdilution method; details: isolate OC14551, 192 h
Pseudomonas aeruginosa [26] = assay: Antimicrobial activity against Pseudomonas aeruginosa isolate OC17349 after end of treatment by broth microdilution method; type: functional; in short: as §2
Pseudomonas aeruginosa [27] = assay: Antimicrobial activity against Pseudomonas aeruginosa isolate OC17349 on day 4 by broth microdilution method; type: functional; details: isolate OC17349, 96 h; in short: as §2
Pseudomonas aeruginosa [28] = assay: Antimicrobial activity against Pseudomonas aeruginosa isolate OC16827 on day 14 by broth microdilution method; type: functional; details: isolate OC16827, 336 h; in short: as §2
Pseudomonas aeruginosa [29] = assay: Antimicrobial activity against Pseudomonas aeruginosa isolate OC14805 on day 4 by broth microdilution method; type: functional; details: isolate OC14805, 96 h; in short: as §2
Pseudomonas aeruginosa [30] = assay: Antimicrobial activity against Pseudomonas aeruginosa isolate OC16827 after end of treatment by broth microdilution method; type: functional; in short: as §2
Pseudomonas aeruginosa [31] = assay: Antimicrobial activity against Pseudomonas aeruginosa isolate OC17349 after 7 to 14 days by broth microdilution method; type: functional; in short: as §2
Pseudomonas aeruginosa [32] = assay: Antimicrobial activity against Pseudomonas aeruginosa isolate OC14805 after > 14 days by broth microdilution method; type: functional; details: isolate OC14805, 336 h; in short: as §2

Measured: MIC

CO/N=C(\C(=O)N[C@@H]1C(=O)N2C(C(=O)[O-])=C(C[N+]3(C)CCCC3)CS[C@H]12)c1csc(N)n1
4 µg/mL: Pseudomonas aeruginosa [2] | Pseudomonas aeruginosa [9] | Pseudomonas aeruginosa [20] | Pseudomonas aeruginosa [22]
2 µg/mL: Pseudomonas aeruginosa [3] | Pseudomonas aeruginosa [4] | Pseudomonas aeruginosa [5] | Pseudomonas aeruginosa [6] | Pseudomonas aeruginosa [10] | Pseudomonas aeruginosa [14] | Pseudomonas aeruginosa [21]
8 µg/mL: Pseudomonas aeruginosa [7] | Pseudomonas aeruginosa [11] | Pseudomonas aeruginosa [12] | Pseudomonas aeruginosa [13] | Pseudomonas aeruginosa [15] | Pseudomonas aeruginosa [16] | Pseudomonas aeruginosa [17] | Pseudomonas aeruginosa [18] | Pseudomonas aeruginosa [19]
1 µg/mL: Pseudomonas aeruginosa [8]
16 µg/mL: Pseudomonas aeruginosa [1]

CC(C)(O/N=C(\C(=O)N[C@@H]1C(=O)N2C(C(=O)[O-])=C(C[n+]3ccccc3)CS[C@H]12)c1csc(N)n1)C(=O)O [CEFTAZIDIME]
2 µg/mL: Pseudomonas aeruginosa [2] | Pseudomonas aeruginosa [3] | Pseudomonas aeruginosa [4] | Pseudomonas aeruginosa [5] | Pseudomonas aeruginosa [12] | Pseudomonas aeruginosa [14] | Pseudomonas aeruginosa [15] | Pseudomonas aeruginosa [17] | Pseudomonas aeruginosa [21]
1 µg/mL: Pseudomonas aeruginosa [8] | Pseudomonas aeruginosa [13]
4 µg/mL: Pseudomonas aeruginosa [1] | Pseudomonas aeruginosa [6] | Pseudomonas aeruginosa [7] | Pseudomonas aeruginosa [9] | Pseudomonas aeruginosa [10] | Pseudomonas aeruginosa [11] | Pseudomonas aeruginosa [16] | Pseudomonas aeruginosa [18] | Pseudomonas aeruginosa [19] | Pseudomonas aeruginosa [20] | Pseudomonas aeruginosa [22]

Nc1nc(/C(=N/O)C(=O)N[C@@H]2C(=O)N3C(C(=O)O)=C(/C=C4\CCN([C@@H]5CCNC5)C4=O)CS[C@H]23)ns1 [CEFTOBIPROLE]
4 µg/mL: Pseudomonas aeruginosa [24] | Pseudomonas aeruginosa [3] | Pseudomonas aeruginosa [9] | Pseudomonas aeruginosa [14] | Pseudomonas aeruginosa [29] | Pseudomonas aeruginosa [20] | Pseudomonas aeruginosa [21] | Pseudomonas aeruginosa [22]
2 µg/mL: Pseudomonas aeruginosa [5] | Pseudomonas aeruginosa [6] | Pseudomonas aeruginosa [10]
1 µg/mL: Pseudomonas aeruginosa [2] | Pseudomonas aeruginosa [4] | Pseudomonas aeruginosa [8]
8 µg/mL: Pseudomonas aeruginosa [19]
32 µg/mL: Pseudomonas aeruginosa [13]
16 µg/mL: all other assays above

O=C(O)c1cn(C2CC2)c2cc(N3CCNCC3)c(F)cc2c1=O [CIPROFLOXACIN]
4 µg/mL: Pseudomonas aeruginosa [7] | Pseudomonas aeruginosa [19] | Pseudomonas aeruginosa [20]
1 µg/mL: Pseudomonas aeruginosa [6] | Pseudomonas aeruginosa [11] | Pseudomonas aeruginosa [13] | Pseudomonas aeruginosa [18]
0.12 µg/mL: Pseudomonas aeruginosa [2] | Pseudomonas aeruginosa [4] | Pseudomonas aeruginosa [8] | Pseudomonas aeruginosa [22]

GENTAMICIN
4 µg/mL: Pseudomonas aeruginosa [3] | Pseudomonas aeruginosa [7] | Pseudomonas aeruginosa [9] | Pseudomonas aeruginosa [14] | Pseudomonas aeruginosa [16] | Pseudomonas aeruginosa [20] | Pseudomonas aeruginosa [21] | Pseudomonas aeruginosa [22]
2 µg/mL: Pseudomonas aeruginosa [5] | Pseudomonas aeruginosa [10]
0.25 µg/mL: Pseudomonas aeruginosa [6] | Pseudomonas aeruginosa [8]
8 µg/mL: Pseudomonas aeruginosa [1] | Pseudomonas aeruginosa [11] | Pseudomonas aeruginosa [15] | Pseudomonas aeruginosa [17] | Pseudomonas aeruginosa [18]
16 µg/mL: Pseudomonas aeruginosa [19]
